DENV2 CPE – inhibitors of DENV2 cytopathic effect. DENV2-infected cells, cytopathic effect rescue, plate reader. CPE inhibition, % at 9.99 µM. actives 1.7% (n = 350,000). AID 651640; in the data active = CPE inhibition above about 20%, passing the limit was not always enough; tested in BHK-21 cells
FN deposition inh – fibronectin deposition inhibition | AH1F fibroblasts, Alexa488-fibronectin deposition fluorescence, overnight | inhibition, % at 12.6 µM | actives 0.086% (n = 350,000);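 active = mean inhibition across replicates of 30% or more, regardless of how many single replicates reach that level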
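Test system: AH1F fibroblast monolayer depositing Alexa488-labelled fibronectin into matrix. Input: 10000 cells per well. Technique: fluorescence, ex 485 nm, em 525 nm. Buffer or medium: DMEM plus 2% serum, read in PBS. Timing: 1 h cell adhesion before compound, then overnight fibronectin incubation. Compound: single dose, pinned. Read-out basis: inhibition from reduced deposited-fibronectin fluorescence.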
ARNT TACC3 PPI – disruptors of human ARNT/TACC3 interaction; Q9Y6A5; actives 0.66% (n = 390,000); inhibition, % at 9.99 µM; AID 623870; AlphaScreen His-ARNT PAS-B/GST-TACC3 binding, luminescence; TACC3 fragment carries E629A point mutation;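 active = mean inhibition of replicates at least 50% and at least half of replicates each reaching 50%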
FGF22 binding – shifts melting point of recombinant human FGF22 | actives 1.5% (n = 340,000) | recombinant FGF22 thermal shift, SYPRO orange fluorescence; percent of sucrose octasulfate shift, DMSO zero | activity (Tm shift, normalised), % at 9.99 µM;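 active = mean Tm shift, scaled 0 neutral to 100 positive control, at about 1.3% or above, every replicate too, limit read from the data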
Target sequence (Q9HCT0 whole entry, looked up): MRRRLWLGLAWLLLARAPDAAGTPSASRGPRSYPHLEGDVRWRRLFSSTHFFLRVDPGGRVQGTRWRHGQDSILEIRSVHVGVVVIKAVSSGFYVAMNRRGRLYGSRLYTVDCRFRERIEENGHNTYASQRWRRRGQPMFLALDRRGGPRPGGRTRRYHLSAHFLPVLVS
SIRT5 inh – blocks human SIRT5 desuccinylation of peptide; Q9NXA8; Purified SirT5, succinyl-peptide AMC, trypsin-coupled fluorescence; actives 1.1% (n = 330,000); inhibition, % at 15 µM; in the data active = inhibition above about 15%
Target sequence (Q9NXA8 whole entry, looked up): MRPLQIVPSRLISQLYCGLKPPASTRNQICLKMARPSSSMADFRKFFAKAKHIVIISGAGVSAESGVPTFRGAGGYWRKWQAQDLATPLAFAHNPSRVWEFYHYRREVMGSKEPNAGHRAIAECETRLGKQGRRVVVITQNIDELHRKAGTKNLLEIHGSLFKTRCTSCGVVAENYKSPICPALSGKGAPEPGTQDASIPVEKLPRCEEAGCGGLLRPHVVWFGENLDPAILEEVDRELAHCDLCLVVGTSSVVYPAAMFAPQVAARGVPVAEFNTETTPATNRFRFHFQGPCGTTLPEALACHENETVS
Xi reactivation – X-chromosome reactivation activator; XiGFP mouse fibroblasts, % GFP-positive cells imaging, 3 d; cells co-treated with 5-aza-dC sensitizer; scaled so ellipticine positive control = 100%; activation, % at 7.58 µM; actives 0.055% (n = 360,000);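 active = mean normalized replicate activation at least 10% and every replicate at or above 10%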
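assay system = SV40-immortalized XiGFP fibroblast cells, line 68-5-11 | buffer or medium = DMEM plus 5-aza-dC sensitizer | doses = single-point pinned compound dosing | times = 3-day compound exposure, then 15 min fixation at room temperature | benchmarks = positive control ellipticine, 6 µM final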
Hits are given with their value. A selection: hits, their analogues and other compounds. The true share with any hit is near 3.8%.

What do the screens show for `CC(=O)c1ccc(N2CCN(S(=O)(=O)c3cccc4nsnc34)CC2)cc1`?
DENV2 CPE: inactive; FN deposition inh: inactive; ARNT TACC3 PPI: inactive; FGF22 binding: 43; SIRT5 inh: inactive; Xi reactivation: inactive

How did COc1cccc(/C=N/NC(=O)C(=O)NCc2ccco2)c1O do in these assays?
ARNT TACC3 PPI: 60

What do the screens show for `O=c1oc2ccccc2c(O)c1Sc1c(O)c2ccccc2oc1=O`?
ARNT TACC3 PPI: 76

What do the screens show for `O=C(Cc1ccccn1)NCC[C@@H]1CC[C@@H](NS(=O)(=O)c2ccc(Cl)cc2)[C@@H](CO)O1`?
DENV2 CPE: 33.7; FN deposition inh: inactive; ARNT TACC3 PPI: inactive; FGF22 binding: inactive; SIRT5 inh: inactive; Xi reactivation: inactive

Results for CCOC(=O)C1=C[C@@H](C)N(S(=O)(=O)c2ccc(C)cc2)[C@H]1c1ccccc1 ?
DENV2 CPE: inactive; FN deposition inh: inactive; FGF22 binding: inactive; SIRT5 inh: inactive; Xi reactivation: inactive

Results for Cc1noc(C)c1S(=O)(=O)Nc1ccc2c(c1)C(=O)N([C@@H](C)CO)C[C@@H](C)[C@H](CN(C)S(=O)(=O)c1cn(C)cn1)OCCCC[C@@H](C)O2 ?
DENV2 CPE: 37; FN deposition inh: inactive; ARNT TACC3 PPI: inactive; FGF22 binding: 34; SIRT5 inh: inactive; Xi reactivation: inactive

How did NS(=O)(=O)c1cccc(NC(=O)CSc2n[nH]c(-c3ccccc3Br)n2)c1 do in these assays?
DENV2 CPE: inactive; FN deposition inh: inactive; ARNT TACC3 PPI: inactive; FGF22 binding: 1.9; SIRT5 inh: inactive; Xi reactivation: inactive

How did CN(C)CC(=O)N1[C@H](CO)[C@@H](c2ccc(C#CC3CCCCC3)cc2)[C@@H]1C#N do in these assays?
DENV2 CPE: inactive; FN deposition inh: inactive; ARNT TACC3 PPI: inactive; FGF22 binding: inactive; SIRT5 inh: inactive; Xi reactivation: inactive

How did O=C(/C=C/c1ccco1)Nc1nc(-c2ccccc2)cs1 do in these assays?
DENV2 CPE: inactive; FN deposition inh: inactive; ARNT TACC3 PPI: inactive; FGF22 binding: inactive; Xi reactivation: inactive

What do the screens show for `C[C@@H]1CCCCO[C@@H](CN(C)Cc2ccc(Cl)c(Cl)c2)[C@H](C)CN([C@H](C)CO)C(=O)c2cc(NS(C)(=O)=O)ccc2O1`?
DENV2 CPE: inactive; ARNT TACC3 PPI: inactive; FGF22 binding: inactive; SIRT5 inh: inactive; Xi reactivation: inactive

Results for COc1ccc(S(=O)(=O)N(C)C[C@@H]2OCCCC[C@H](C)Oc3ccc(NS(=O)(=O)c4ccc(Cl)cc4)cc3C(=O)N([C@@H](C)CO)C[C@H]2C)cc1 ?
DENV2 CPE: inactive; FN deposition inh: inactive; FGF22 binding: inactive; SIRT5 inh: 20.8; Xi reactivation: inactive

Results for CN(C)C(=O)c1ccc(-c2ccc3c(c2)[C@@H]2[C@@H](CCN2S(=O)(=O)c2ccccc2)[C@H](CO)N3)cc1 ?
DENV2 CPE: inactive; FN deposition inh: inactive; ARNT TACC3 PPI: inactive; FGF22 binding: inactive; Xi reactivation: inactive

What do the screens show for `CC(=O)c1cccc(NC(=O)CCCSc2ccccc2)c1`?
DENV2 CPE: inactive; FN deposition inh: inactive; ARNT TACC3 PPI: inactive; FGF22 binding: inactive; SIRT5 inh: 16; Xi reactivation: inactive

How did CC(C)NC(=O)N[C@@H]1CC[C@H](CC(=O)NCc2ccc(Oc3ccccc3)cc2)O[C@H]1CO do in these assays?
DENV2 CPE: inactive; FN deposition inh: inactive; ARNT TACC3 PPI: 46; FGF22 binding: inactive; SIRT5 inh: inactive; Xi reactivation: inactive

What do the screens show for `COc1ccc(S(=O)(=O)Nc2ccc3c(c2)C(=O)N([C@@H](C)CO)C[C@@H](C)[C@H](CN(C)Cc2ccc4c(c2)OCO4)OCCCC[C@H](C)O3)cc1`?
DENV2 CPE: inactive; FN deposition inh: inactive; ARNT TACC3 PPI: inactive; FGF22 binding: 1.3; SIRT5 inh: inactive; Xi reactivation: inactive

How did COc1cc(N=Nc2ccc(Br)cc2)cc(C=O)c1O do in these assays?
DENV2 CPE: inactive; FN deposition inh: inactive; FGF22 binding: inactive; SIRT5 inh: 18; Xi reactivation: inactive

What do the screens show for `CO[C@H]1CN(C)C(=O)c2cc(NC(=O)CC(F)(F)F)ccc2OC[C@@H](C)N(C(=O)C2CC2)C[C@H]1C`?
DENV2 CPE: 37.6; FN deposition inh: inactive; FGF22 binding: inactive; Xi reactivation: inactive

What do the screens show for `N#C/C(=C\c1ccc(O)c(Br)c1)C(=O)NCc1ccccc1`?
DENV2 CPE: inactive; FN deposition inh: inactive; ARNT TACC3 PPI: inactive; SIRT5 inh: inactive; Xi reactivation: inactive

What do the screens show for `C/C=C/c1cccc(-c2nc(C(=O)NCc3ccncc3)cc3c2[C@H](CCO)N([S@@](=O)C(C)(C)C)C3)c1`?
DENV2 CPE: inactive; FN deposition inh: inactive; ARNT TACC3 PPI: 52; FGF22 binding: inactive; SIRT5 inh: inactive; Xi reactivation: inactive

What do the screens show for `O=C([C@H]1O[C@@H](n2ccc(=O)[nH]c2=O)[C@H](O)[C@@H]1O)N1CCN(c2ccc(Cl)cn2)CC1`?
DENV2 CPE: 44.5; FN deposition inh: inactive; FGF22 binding: inactive; SIRT5 inh: inactive

How did COc1ccc(NC(=O)COc2nsnc2N2CCOCC2)cc1 do in these assays?
FN deposition inh: inactive; Xi reactivation: inactive

What do the screens show for `COc1ccc(NC(=O)N(C)C[C@H]2Oc3ncc(-c4ccc(C#N)cc4)cc3C(=O)N([C@H](C)CO)C[C@@H]2C)cc1`?
DENV2 CPE: inactive; ARNT TACC3 PPI: inactive; FGF22 binding: inactive; SIRT5 inh: inactive; Xi reactivation: inactive

How did COc1ccc(NC(=O)N(C)C[C@H]2Oc3c(NS(=O)(=O)c4ccc(OC)cc4)cccc3C(=O)N([C@@H](C)CO)C[C@@H]2C)cc1 do in these assays?
DENV2 CPE: inactive; ARNT TACC3 PPI: inactive; FGF22 binding: inactive; SIRT5 inh: inactive; Xi reactivation: inactive

How did O=C(C[C@@H]1CC[C@@H]2[C@H](COC[C@H](O)CN2C(=O)c2ccccc2F)O1)NCc1ccccc1 do in these assays?
DENV2 CPE: inconclusive; FN deposition inh: inactive; ARNT TACC3 PPI: inactive; SIRT5 inh: inactive; Xi reactivation: inactive

What do the screens show for `O=C(C[C@@H]1CC[C@@H]2NC[C@@H](O)COC[C@H]2O1)NCc1ccc(Oc2ccccc2)cc1`?
DENV2 CPE: inactive; FN deposition inh: inactive; ARNT TACC3 PPI: inactive; FGF22 binding: inactive; SIRT5 inh: inactive; Xi reactivation: inactive

How did Cc1ccc(C)c(C(Nc2ccccc2)c2ccc3ccc(C)nc3c2O)c1 (stereo not given) do in these assays?
DENV2 CPE: 22.5; FN deposition inh: inactive; FGF22 binding: inactive; SIRT5 inh: inactive; Xi reactivation: inactive

Assay outcomes: PubChem, Broad Institute
